Experimental data reported in ChEMBL document CHEMBL1132971, “New azolidinediones as inhibitors of protein tyrosine phosphatase 1B with antihyperglycemic properties” (J Med Chem, 2000).
pIC50: −log10 of the molar value. Activity calls are given as the source filed them. No cut-off for these calls is given here.

Assays:
[1] = target: T1, Tyrosine-protein phosphatase non-receptor type 1 (Rattus norvegicus) (UniProt P20417); assay: Inhibition of PTPase (PTP1B) activity in rat hepatic membrane at 50 uM concentration, using pNPP as the substrate; format: cell membranes; conditions: Liver
T1 sequence (whole entry): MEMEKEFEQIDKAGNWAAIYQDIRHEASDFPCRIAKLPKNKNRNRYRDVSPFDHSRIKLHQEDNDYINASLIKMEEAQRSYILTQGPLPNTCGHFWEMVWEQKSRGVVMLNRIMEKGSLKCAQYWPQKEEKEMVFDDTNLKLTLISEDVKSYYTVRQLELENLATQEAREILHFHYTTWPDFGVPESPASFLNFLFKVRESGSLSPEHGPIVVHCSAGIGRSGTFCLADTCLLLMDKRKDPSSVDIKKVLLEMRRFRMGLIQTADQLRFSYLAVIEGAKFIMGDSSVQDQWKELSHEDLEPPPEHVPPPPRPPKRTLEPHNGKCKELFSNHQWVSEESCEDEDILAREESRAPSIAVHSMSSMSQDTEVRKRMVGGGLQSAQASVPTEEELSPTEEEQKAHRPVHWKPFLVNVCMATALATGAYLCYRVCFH
Outline: (§1)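 Liver membranes from male Sprague-Dawley rats (100-150 g), about 30 µg protein per well. Preincubated 10 min at 37 °C with compound in 1.25% DMSO in 50 mM HEPES pH 7.4. Then 6.33 mM pNPP for 30 min at 37 °C, stopped with NaOH. p-Nitrophenol read at 410 nm. Run in triplicate. Reported as percent of untreated control.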

[2] = target: T1, Tyrosine-protein phosphatase non-receptor type 1 (Rattus norvegicus); assay: Inhibition of PTPase activity using recombinant r-PTP1B as the enzyme and IR-triphosphopeptide as substrate at 50 uM
Outline: (§2)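 Rat recombinant PTP1B in 33 mM TRIS-HCl, 2 mM EDTA, 50 mM β-mercaptoethanol, pH 7.4 (about 1000-2000 nmol/min/mg). Preincubated 10 min at 37 °C with or without compound in HEPES buffer pH 7.4. Released phosphate read by malachite green-ammonium molybdate at 650 nm against a phosphate standard. Quadruplicates. IC50 by four-parameter logistic fit.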

Mus musculus [3] = assay: Evaluated in vivo for their ability to decrease plasma glucose levels in diabetic C57BL/KsJ db/db mouse at a dose 100 mg/kg/day, *p indicates <0.05; format: functional
Outline: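 Mice dosed orally once daily for 4 days; plasma glucose and insulin measured and expressed as percent change versus a vehicle-treated group (mean ± SE, 4-6 mice/group). NS is generally less than -15% change. Significance is versus vehicle-treated mice.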

[4] = target: T1, Tyrosine-protein phosphatase non-receptor type 1 (Rattus norvegicus); assay: Inhibition of Protein-tyrosine phosphatase 1B activity in rat hepatic membrane at a concentration of 50 uM using pNPP as the substrate; format: cell membranes; conditions: Liver; outline: as §1
[5] = target: T2, Tyrosine-protein phosphatase non-receptor type 1 (Rattus norvegicus, UniProt P20417); assay: Inhibition of PTPase activity using recombinant r-PTP1B as the enzyme and IR-triphosphopeptide as substrate; outline: as §2
T2 sequence (P20417 whole entry): T1 sequence (whole entry)

[6] = target: T3, Tyrosine-protein phosphatase non-receptor type 1 (Mus musculus) (UniProt P35821); assay: Ability to decrease plasma insulin levels in mouse at a dose 100 mg/kg/day; format: functional, organism-based
T3 sequence (whole entry): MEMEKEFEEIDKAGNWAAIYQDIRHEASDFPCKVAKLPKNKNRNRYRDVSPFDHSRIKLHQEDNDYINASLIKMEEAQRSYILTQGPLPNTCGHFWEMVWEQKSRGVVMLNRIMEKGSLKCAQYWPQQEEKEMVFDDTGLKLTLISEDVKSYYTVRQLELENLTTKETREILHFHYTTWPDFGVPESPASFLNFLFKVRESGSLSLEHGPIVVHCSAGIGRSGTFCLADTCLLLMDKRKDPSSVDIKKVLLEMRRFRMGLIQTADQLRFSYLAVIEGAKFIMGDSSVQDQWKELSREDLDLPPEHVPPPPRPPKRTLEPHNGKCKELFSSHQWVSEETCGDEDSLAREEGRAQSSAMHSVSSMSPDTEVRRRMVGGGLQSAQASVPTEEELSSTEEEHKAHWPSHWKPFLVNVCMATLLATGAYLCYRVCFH
Outline: (§3)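 Diabetic db/db or ob/ob mice dosed orally once daily for 4 days. Plasma glucose and insulin reported as percent change from a vehicle-treated group. 4-6 mice per group. Significance set at p < 0.05 or p < 0.01 versus vehicle; NS means generally less than -15% change.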

[7] = target: T3, Tyrosine-protein phosphatase non-receptor type 1 (Mus musculus); assay: In vivo ability to decrease plasma glucose levels in diabetic C57BL/KsJ ob/ob mouse at a dose 100 mg/kg/day; format: functional, organism-based; outline: as §3
Mus musculus [8] = assay: Evaluated in vivo for their ability to decrease plasma glucose levels in diabetic C57BL/KsJ db/db mouse at a dose 100 mg/kg/day.; format: functional; outline: as §3
[9] = target: T2, Tyrosine-protein phosphatase non-receptor type 1; assay: Inhibition of PTPase activity using recombinant r-PTP1B and IR-triphosphopeptide as substrate; ND is no data.; outline: as §2
[10] = target: T4, Tyrosine-protein phosphatase non-receptor type 1 (Homo sapiens, UniProt P18031); assay: Concentration required to inhibit PTPase activity, recombinant Protein Tyrosine Phosphatase 1b as the enzyme; outline: as §2
T4 sequence (P18031 whole entry): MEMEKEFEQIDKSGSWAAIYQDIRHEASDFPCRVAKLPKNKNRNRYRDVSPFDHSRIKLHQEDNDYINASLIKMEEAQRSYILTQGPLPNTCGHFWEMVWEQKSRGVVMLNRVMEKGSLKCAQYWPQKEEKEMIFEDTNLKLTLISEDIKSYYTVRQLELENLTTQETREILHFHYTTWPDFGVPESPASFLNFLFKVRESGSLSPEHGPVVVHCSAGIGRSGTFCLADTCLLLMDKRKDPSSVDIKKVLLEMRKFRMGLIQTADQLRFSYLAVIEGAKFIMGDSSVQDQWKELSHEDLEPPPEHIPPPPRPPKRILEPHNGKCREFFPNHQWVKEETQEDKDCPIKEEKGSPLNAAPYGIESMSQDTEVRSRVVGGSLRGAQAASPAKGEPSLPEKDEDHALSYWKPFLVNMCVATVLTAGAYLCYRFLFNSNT

## Cc1oc(-c2ccc(C(F)(F)F)cc2)nc1COc1ccc2c(c1)C=C/C2=C\Cn1oc(=O)[nH]c1=O
[1]
  inhibition: 31%
[2]
  inhibition: 83%

## C/C(=C\Cn1oc(=O)[nH]c1=O)c1ccc2oc(Cc3nc(-c4ccc(C(F)(F)F)cc4)oc3C)cc2c1
Mus musculus [3]
  Decrease: 31%
[1]
  inhibition: 57%
[2]
  inhibition: 53%

## C/C(=C\Cn1oc(=O)[nH]c1=O)c1cccc(OCc2nc(-c3ccccc3)oc2C)c1 (stereo in doubt; 67)
[4]
  inhibition: 25%

## C/C(=C\Cn1oc(=O)[nH]c1=O)c1cccc(OCc2noc(-c3ccccc3)n2)c1
[1]
  inhibition: 17%
[5]
  pIC50: 5.52

## Cc1oc(-c2ccc(C(F)(F)F)cc2)nc1COc1cccc(CCCn2oc(=O)[nH]c2=O)c1
[6]
  Decrease: Not significant
Mus musculus [3]
  Decrease: 21%
[7]
  Decrease: Not significant
[1]
  inhibition: 54%
[2]
  inhibition: 4.3%

## C/C(=C\Cn1oc(=O)[nH]c1=O)c1cccc(OCc2coc(-c3ccc(C(F)(F)F)cc3)n2)c1
[6]
  Decrease: Not significant
[7]
  Decrease: Not significant
[1]
  inhibition: 32%
[5]
  pIC50: 4.72

## Cc1oc(-c2ccccc2)nc1COc1cccc(C#CC(C)n2oc(=O)[nH]c2=O)c1 (centres undefined)
[6]
  Decrease: Not significant
[7]
  Decrease: Not significant
[1]
  inhibition: 23%

## Cc1oc(-c2ccc(Cl)cc2)nc1COc1cccc(/C=C/C(C)n2oc(=O)[nH]c2=O)c1 (centres undefined)
[6]
  Decrease: Not significant
[7]
  Decrease: Not significant
[1]
  inhibition: 33%
Mus musculus [8]
  Decrease: 20%
[9]
  IC50: Not significant

## CCCC/C(=C\Cn1oc(=O)[nH]c1=O)c1cccc(OCc2nc(-c3ccc(C(F)(F)F)cc3)oc2-c2ccccc2)c1
[10]
  pIC50: 6.43
[1]
  inhibition: 76%

## C/C(=C\Cn1oc(=O)[nH]c1=O)c1cccc(OCCc2nc(-c3ccccc3)oc2C)c1
[6]
  Decrease: Not significant
[7]
  Decrease: Not significant
[1]
  inhibition: 45%
Mus musculus [8]
  Decrease: 38%
[5]
  pIC50: 4.62

## C/C(Cn1oc(=O)[nH]c1=O)=C(/C)c1cccc(OCc2nc(-c3ccc(C(F)(F)F)cc3)oc2C)c1
[1]
  inhibition: 47%
Mus musculus [8]
  Decrease: 20%

## C/C(=C\CC1OC(=O)NC1=O)c1cccc(OCc2nc(-c3ccc(OCC(F)(F)F)cc3)oc2C)c1 (centres undefined)
[6]
  Decrease: Not significant
[7]
  Decrease: Not significant
[1]
  inhibition: 37%
Mus musculus [8]
  Decrease: inactive
[9]
  IC50: Not significant

## C/C(=C\CN1CC(=O)NC1=O)c1cccc(OCc2nc(-c3ccc(C(F)(F)F)cc3)oc2C)c1
[6]
  Decrease: Not significant
[7]
  Decrease: Not significant
[5]
  pIC50: 4.89

## CC1(COc2ccc(CC3SC(=O)NC3=O)cc2)CCCCC1 (centres undefined) [CIGLITAZONE]
[1]
  inhibition: 20%
Mus musculus [8]
  Decrease: 32%

## Cc1oc(-c2ccc(C(F)(F)F)cc2)nc1COc1cccc(/C(=C/Cn2oc(=O)[nH]c2=O)C2CCCCC2)c1
[6]
  Decrease: Not significant
[7]
  Decrease: Not significant
[1]
  inhibition: 66%
[2]
  inhibition: 49%

## C/C(=C\Cn1oc(=O)[nH]c1=O)c1cccc(OCc2nc(-c3ccccc3)oc2C)c1 (stereo in doubt; 49)
[4]
  inhibition: 35%

## CCCC/C(=C\Cn1oc(=O)[nH]c1=O)c1cccc(Oc2ccccc2)c1
[1]
  inhibition: 63%
[5]
  pIC50: 5.70

## CCCC/C(=C\Cn1oc(=O)n(CC(=O)O)c1=O)c1cccc(Oc2cc(Cl)cc(Cl)c2)c1
[10]
  pIC50: 5.89
[1]
  inhibition: 63%

## CCCCCCCCC(=CCn1oc(=O)n(CC(=O)O)c1=O)c1cccc(OCc2nc(-c3ccc(C(F)(F)F)cc3)oc2C)c1
[10]
  pIC50: 6.92
[1]
  inhibition: 64%

## C/C(=C\CC1OC(=O)NC1=O)c1cccc(OCc2nc(-c3ccccc3)oc2C)c1 (centres undefined)
[6]
  Decrease: Not significant
[7]
  Decrease: Not significant
[1]
  inhibition: 23%
Mus musculus [8]
  Decrease: 18%
[9]
  IC50: Not significant

## CCCCCCCC/C(=C/Cn1oc(=O)n(CC(=O)O)c1=O)c1cccc(OCc2nc(-c3ccc(C(F)(F)F)cc3)oc2C)c1
[10]
  pIC50: 6.80
[1]
  inhibition: 57%

## CCCC/C(=C\Cn1oc(=O)n(CC(=O)O)c1=O)c1cccc(OCc2cc(Cl)cc(Cl)c2)c1
[10]
  pIC50: 4.32
[1]
  inhibition: 31%

## CCCC/C(=C\Cn1oc(=O)[nH]c1=O)c1cccc(Oc2ccc(OC)cc2)c1
[1]
  inhibition: 62%
[5]
  pIC50: 5.00

## CCCC/C(=C\Cn1oc(=O)[nH]c1=O)c1cccc(Oc2ccc(C)cc2)c1
[1]
  inhibition: 62%
[5]
  pIC50: 4.89

## C/C(=C\Cn1oc(=O)[nH]c1=O)c1cccc(OCc2cc(C(F)(F)F)cc(C(F)(F)F)c2)c1
[5]
  pIC50: 5.39

## COc1ccc(/C(=C\Cn2oc(=O)[nH]c2=O)c2cccc(OCc3nc(-c4ccc(C(F)(F)F)cc4)oc3C)c2)cc1
[6]
  Decrease: Not significant
[7]
  Decrease: Not significant
[1]
  inhibition: 56%
[2]
  inhibition: 34%

## C/C(=C\C(C)n1oc(=O)[nH]c1=O)c1cccc(OCc2nc(-c3ccc(C(F)(F)F)cc3)oc2C)c1 (centres undefined)
[6]
  Decrease: Not significant
[7]
  Decrease: Not significant
[1]
  inhibition: 38%
Mus musculus [8]
  Decrease: 16%

## Cc1oc(-c2ccc(C(F)(F)F)cc2)nc1COc1ccc2oc(Cn3oc(=O)[nH]c3=O)cc2c1
[1]
  inhibition: 14%
[9]
  IC50: Not significant

## C/C(=C\Cn1oc(=O)[nH]c1=O)c1cccc(COc2cc(C(F)(F)F)cc(C(F)(F)F)c2)c1
[1]
  inhibition: 64%
[5]
  pIC50: 4.92

## C/C(=C\Cn1oc(=O)[nH]c1=O)c1ccccc1OCc1nc(-c2ccc(C(F)(F)F)cc2)oc1C
[6]
  Decrease: Not significant
[7]
  Decrease: Not significant
[1]
  inhibition: Not significant
[5]
  pIC50: 4.37

## C/C(=C\Cn1oc(=O)[nH]c1=O)c1cccc(OCc2nc(-c3ccc(OCC(F)(F)F)cc3)oc2C)c1
[6]
  Decrease: Not significant
Mus musculus [3]
  Decrease: 44%
[7]
  Decrease: Not significant
[1]
  inhibition: 52%
[9]
  IC50: Not significant

## C/C(=C\Cn1oc(=O)[nH]c1=O)c1cccc(OCc2ccc3c(Cl)cccc3c2)c1
[1]
  inhibition: 20%
[5]
  pIC50: 4.80

## CCCCc1oc2ccccc2c1Cc1cccc(/C(C)=C/Cn2oc(=O)[nH]c2=O)c1
[5]
  pIC50: 5.89

## COc1cc(OCc2nc(-c3ccc(C(F)(F)F)cc3)oc2C)cc(/C(C)=C/Cn2oc(=O)[nH]c2=O)c1
[1]
  inhibition: 49%
[2]
  inhibition: 12%

## Cc1oc(-c2ccc(C(F)(F)F)cc2)nc1COc1cccc(C2(C)CC2Cn2oc(=O)[nH]c2=O)c1 (centres undefined)
[6]
  Decrease: Not significant
[7]
  Decrease: Not significant
[1]
  inhibition: 51%
[2]
  inhibition: 1%
